Experimental data from ChEMBL document CHEMBL2321836, “Discovery of novel Trypanosoma brucei phosphodiesterase B1 inhibitors by virtual screening against the unliganded TbrPDEB1 crystal structure” (J Med Chem, 2013).

Experiments:
[1] = Selectivity ratio of IC50 for Trypanosoma brucei PDEB1 to IC50 for human PDE4B
[2] = target: T1, Class 1 phosphodiesterase PDEB1 (Trypanosoma brucei, UniProt Q8WQX9); test: Inhibition of Trypanosoma brucei full length PDEB1 expressed in insect SF21 cells using cAMP as substrate by scintillation proximity assay
T1 sequence (Q8WQX9 whole entry): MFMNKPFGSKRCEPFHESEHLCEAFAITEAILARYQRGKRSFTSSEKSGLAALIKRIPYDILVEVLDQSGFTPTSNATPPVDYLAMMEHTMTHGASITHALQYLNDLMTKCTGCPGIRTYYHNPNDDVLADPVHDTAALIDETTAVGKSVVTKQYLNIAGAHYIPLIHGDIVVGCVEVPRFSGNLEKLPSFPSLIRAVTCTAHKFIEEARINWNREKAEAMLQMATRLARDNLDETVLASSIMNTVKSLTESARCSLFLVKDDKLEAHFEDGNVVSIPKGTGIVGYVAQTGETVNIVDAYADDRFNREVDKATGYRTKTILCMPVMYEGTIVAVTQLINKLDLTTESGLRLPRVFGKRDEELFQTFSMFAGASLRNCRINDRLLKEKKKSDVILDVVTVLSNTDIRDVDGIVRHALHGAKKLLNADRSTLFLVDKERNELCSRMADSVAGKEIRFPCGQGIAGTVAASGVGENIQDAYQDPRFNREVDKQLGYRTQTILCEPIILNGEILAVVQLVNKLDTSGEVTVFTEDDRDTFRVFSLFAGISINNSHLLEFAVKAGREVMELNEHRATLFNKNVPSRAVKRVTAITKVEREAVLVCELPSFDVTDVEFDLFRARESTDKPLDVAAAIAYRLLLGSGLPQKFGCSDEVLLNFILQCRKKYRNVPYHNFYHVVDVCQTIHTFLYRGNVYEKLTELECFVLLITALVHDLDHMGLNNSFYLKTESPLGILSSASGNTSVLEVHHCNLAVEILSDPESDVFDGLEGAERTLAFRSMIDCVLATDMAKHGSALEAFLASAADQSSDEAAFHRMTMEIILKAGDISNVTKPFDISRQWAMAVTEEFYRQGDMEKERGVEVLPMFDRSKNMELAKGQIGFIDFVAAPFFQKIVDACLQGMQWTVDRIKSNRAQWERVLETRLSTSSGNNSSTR
Outline: (§1)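 Full-length enzyme harvested by sonication of supernatants of overexpressing Sf21 cells. Scintillation proximity assay with 0.5 μM cAMP substrate. Enzyme level set so that <20% of cAMP was consumed. Blanks used denatured protein. Run in at least duplicate.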

[3] = target: 3',5'-cyclic-AMP phosphodiesterase 4B (Homo sapiens, UniProt Q07343); test: Inhibition of human full length PDE4B expressed in insect SF21 cells using cAMP as substrate by scintillation proximity assay
3',5'-cyclic-AMP phosphodiesterase 4B, sequence (Q07343 whole entry): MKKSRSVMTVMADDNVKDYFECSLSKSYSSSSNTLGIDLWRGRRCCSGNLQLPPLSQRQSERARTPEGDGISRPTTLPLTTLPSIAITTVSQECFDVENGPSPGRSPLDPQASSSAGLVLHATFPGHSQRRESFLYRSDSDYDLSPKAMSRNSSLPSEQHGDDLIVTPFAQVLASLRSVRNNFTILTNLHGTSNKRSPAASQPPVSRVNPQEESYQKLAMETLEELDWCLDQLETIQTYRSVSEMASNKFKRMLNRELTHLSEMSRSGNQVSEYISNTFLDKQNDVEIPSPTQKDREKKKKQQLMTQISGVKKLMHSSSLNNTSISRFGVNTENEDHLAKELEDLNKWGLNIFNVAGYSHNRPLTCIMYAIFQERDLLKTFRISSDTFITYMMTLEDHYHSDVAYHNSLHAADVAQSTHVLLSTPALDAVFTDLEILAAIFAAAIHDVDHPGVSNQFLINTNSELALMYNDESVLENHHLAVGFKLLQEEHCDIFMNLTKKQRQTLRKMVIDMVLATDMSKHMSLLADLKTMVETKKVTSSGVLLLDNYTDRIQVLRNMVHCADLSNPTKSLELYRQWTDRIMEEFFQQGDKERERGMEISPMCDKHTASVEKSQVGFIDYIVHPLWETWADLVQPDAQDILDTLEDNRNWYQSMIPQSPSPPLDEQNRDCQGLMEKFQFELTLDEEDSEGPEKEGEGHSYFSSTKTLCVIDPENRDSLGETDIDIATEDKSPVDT
Outline: as §1, with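 “duplicate. IC50 obtained by a one-site competitive binding fit, with curves assumed to plateau at 100% inhibition.” for “duplicate.”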

`CCCn1c(=O)n(C)c(=O)c2c(SCC(=O)c3ccc(Cl)cc3)nc(CC(C)C)nc21` showed a Ratio IC50 [1] of 0.4, an IC50 [2] of 10 µM and an IC50 [3] of 26 µM.

Molecule `O=C(CCCSc1ncnc2sc(-c3ccccc3)cc12)N1CCOCC1` has an IC50 [2] of 12 µM and an IC50 [3] of 14 µM.

`Cc1cc(SCC(=O)c2ccc(O)c(O)c2)n2nc(C)c(-c3ccccc3)c2n1` showed an IC50 [2] of 13 µM and an IC50 [3] of 5 µM.

Molecule `O=C(NCc1ccc(Cn2cncn2)cc1)c1ccc2[nH]c3c(c2c1)CCCC3` has an IC50 [2] of 75 µM and an IC50 [3] of 68 µM.

`O=C1c2cccc3cccc(c23)C(=O)N1CCCC(=O)N(Cc1ccco1)C1CC1` showed a Ratio IC50 [1] of 2.6, an IC50 [2] of 41 µM and an IC50 [3] of 16 µM.

For `O=C(CCc1nc2ccccc2n(CCc2ccccc2)c1=O)N1CCCCC1`, the Ratio IC50 [1] was 3.6, the IC50 [2] was 54 µM and the IC50 [3] was 15 µM.
